Reference: ChEMBL document CHEMBL2311432, “Synthesis, characterization and preliminary anticonvulsant evaluation of some 4-alkyl-1,2,4-triazoles” (Eur J Med Chem, 2013)
Blank lines part the entries; values can stand above or below the compound they belong to.

Columns and labels:
[1] = Neurotoxicity in ip dosed Swiss mouse assessed as delay in motor coordination administered 120 mins before test by chimney test; type: toxicity, organism-based; settings: in vivo
Procedure, shortened: (§1)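 Chimney test (Boissier). Mice must climb backward up a transparent tube (3 cm i.d., 30 cm long) within 60 s, and failure marks motor impairment. At least four groups of 8 mice receive various i.p. doses at the stated pretreatment time. TD50 comes from log-probit dose-response analysis (Litchfield-Wilcoxon), ± S.E.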

[2] = Neurotoxicity in ip dosed Swiss mouse assessed as delay in motor coordination administered 60 mins before test by chimney test; type: toxicity, organism-based; settings: in vivo; procedure, shortened: as §1
[3] = Neurotoxicity in ip dosed Swiss mouse assessed as delay in motor coordination administered 30 mins before test by chimney test; type: toxicity, organism-based; settings: in vivo; procedure, shortened: as §1
[4] = Neurotoxicity in ip dosed Swiss mouse assessed as delay in motor coordination administered 15 mins before test by chimney test; type: toxicity, organism-based; settings: in vivo; procedure, shortened: as §1
Brain = test: Drug uptake in Swiss mouse brain assessed as per 1 mg of tissue at 300 mg/kg, ip; type: ADME, organism-based; parameters: dose 300 mg/kg, route intraperitoneal; settings: in vivo
Mus musculus [5] = test: Protective index, ratio of TD50 for Swiss mouse administered 120 mins before test to ED50 for Swiss mouse administered 120 mins before test; type: functional
Mus musculus [6] = test: Protective index, ratio of TD50 for Swiss mouse administered 60 mins before test to ED50 for Swiss mouse administered 60 mins before test; type: functional
Mus musculus [7] = test: Protective index, ratio of TD50 for Swiss mouse administered 30 mins before test to ED50 for Swiss mouse administered 30 mins before test; type: functional
Procedure, shortened: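 PI equals chimney-test TD50 divided by MES-test ED50, both determined after i.p. dosing at the same pretreatment time in groups of 8 mice.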

Mus musculus [8] = test: Protective index, ratio of TD50 for Swiss mouse administered 15 mins before test to ED50 for Swiss mouse administered 15 mins before test; type: functional
Mus musculus [9] = test: Anticonvulsant activity in ip dosed Swiss mouse assessed as protection against maximal electroshock-induced seizure administered 120 mins before test; type: functional
Procedure, shortened: (§2)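 Mice in groups of 8, each used once, given various i.p. doses of fresh solution at the stated pretreatment time before maximal electroshock. Protection percentages give dose-response lines by Litchfield-Wilcoxon. ED50 is the dose protecting 50% of mice against MES seizures, reported ± S.E.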

Mus musculus [10] = test: Anticonvulsant activity in ip dosed Swiss mouse assessed as protection against maximal electroshock-induced seizure administered 60 mins before test; type: functional; procedure, shortened: as §2
Mus musculus [11] = test: Anticonvulsant activity in ip dosed Swiss mouse assessed as protection against maximal electroshock-induced seizure administered 30 mins before test; type: functional; procedure, shortened: as §2
Mus musculus [12] = test: Anticonvulsant activity in ip dosed Swiss mouse assessed as protection against maximal electroshock-induced seizure administered 15 mins before test; type: functional; procedure, shortened: as §2
Mus musculus [13] = test: Anticonvulsant activity in Swiss mouse assessed as protection against maximal electroshock-induced seizure at 300 mg/kg, ip administered 15 mins before test; type: functional; settings: route intraperitoneal
Procedure, shortened: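 Mice in groups of 8, each used once, after 7 days' adaptation. Fixed 300 mg/kg dose given i.p. from freshly prepared solution, then maximal electroshock applied at the stated pretreatment time. Read-out is the percentage of the 8 mice protected against MES-induced seizures.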

SMILES: CCCC(CCC)C(=O)[O-].CCCC(CCC)C(=O)[O-].[Mg+2] [MAGNESIUM VALPROATE]
- TD50 at 2 h [1]: 512 mg/kg
- TD50 at 1 h [2]: 417 mg/kg
- TD50 at 0.5 h [3]: 373 mg/kg
- TD50 at 0.25 h [4]: 363 mg/kg

- Drug uptake (Brain): Not Active
SMILES: CCCCCCCCCCCCn1c(-c2cccc(Cl)c2)n[nH]c1=S

SMILES: CCCCCn1c(-c2cccc(Cl)c2)n[nH]c1=S
- Ratio TD50/ED50 (Mus musculus [5]): 2.7
- Ratio TD50/ED50 (Mus musculus [6]): 4.4
- Ratio TD50/ED50 (Mus musculus [7]): 4.8
- Ratio TD50/ED50 (Mus musculus [8]): 6.7
- TD50 at 2 h [1]: 392 mg/kg
- TD50 at 1 h [2]: 303 mg/kg
- TD50 at 0.5 h [3]: 310 mg/kg
- TD50 at 0.25 h [4]: 310 mg/kg
- ED50 (Mus musculus [9]): 147 mg/kg
- ED50 (Mus musculus [10]): 69.5 mg/kg
- ED50 (Mus musculus [11]): 65.2 mg/kg
- ED50 (Mus musculus [12]): 46.5 mg/kg
- Activity (Mus musculus [13]): 100%

SMILES: CCCCCCCCCn1c(-c2cccc(Cl)c2)n[nH]c1=S
- Ratio TD50/ED50 (Mus musculus [5]): 4.6
- Ratio TD50/ED50 (Mus musculus [6]): 6.1
- Ratio TD50/ED50 (Mus musculus [7]): 5.5
- Ratio TD50/ED50 (Mus musculus [8]): 4.6
- TD50 at 2 h [1]: 659 mg/kg
- TD50 at 1 h [2]: 640 mg/kg
- TD50 at 0.5 h [3]: 713 mg/kg
- TD50 at 0.25 h [4]: 667 mg/kg
- ED50 (Mus musculus [9]): 143 mg/kg
- ED50 (Mus musculus [10]): 105 mg/kg
- ED50 (Mus musculus [11]): 130 mg/kg
- ED50 (Mus musculus [12]): 144 mg/kg
- Activity (Mus musculus [13]): 100%

SMILES: CCCCn1c(-c2cccc(Cl)c2)n[nH]c1=S
- Ratio TD50/ED50 (Mus musculus [5]): 1.4
- Ratio TD50/ED50 (Mus musculus [6]): 2.7
- Ratio TD50/ED50 (Mus musculus [7]): 5.2
- Ratio TD50/ED50 (Mus musculus [8]): 10.3
- TD50 at 2 h [1]: 429 mg/kg
- TD50 at 1 h [2]: 414 mg/kg
- TD50 at 0.5 h [3]: 405 mg/kg
- TD50 at 0.25 h [4]: 398 mg/kg
- ED50 (Mus musculus [9]): 311 mg/kg
- ED50 (Mus musculus [10]): 156 mg/kg
- ED50 (Mus musculus [11]): 77.8 mg/kg
- ED50 (Mus musculus [12]): 38.5 mg/kg
- Activity (Mus musculus [13]): 100%

SMILES: CCCCCCCn1c(-c2cccc(Cl)c2)n[nH]c1=S
- Ratio TD50/ED50 (Mus musculus [5]): 3.3
- Ratio TD50/ED50 (Mus musculus [6]): 4.2
- Ratio TD50/ED50 (Mus musculus [7]): 6.5
- Ratio TD50/ED50 (Mus musculus [8]): 7.5
- TD50 at 2 h [1]: 440 mg/kg
- TD50 at 1 h [2]: 430 mg/kg
- TD50 at 0.5 h [3]: 423 mg/kg
- TD50 at 0.25 h [4]: 416 mg/kg
- ED50 (Mus musculus [9]): 135 mg/kg
- ED50 (Mus musculus [10]): 102 mg/kg
- ED50 (Mus musculus [11]): 65.2 mg/kg
- ED50 (Mus musculus [12]): 55.1 mg/kg
- Activity (Mus musculus [13]): 100%

SMILES: CCCCCCn1c(-c2cccc(Cl)c2)n[nH]c1=S
- Ratio TD50/ED50 (Mus musculus [5]): 2.8
- Ratio TD50/ED50 (Mus musculus [6]): 4.7
- Ratio TD50/ED50 (Mus musculus [7]): 6.8
- Ratio TD50/ED50 (Mus musculus [8]): 9.7
- ED50 (Mus musculus [9]): 160 mg/kg
- ED50 (Mus musculus [10]): 98.1 mg/kg
- ED50 (Mus musculus [11]): 68.3 mg/kg
- ED50 (Mus musculus [12]): 47.6 mg/kg
- Activity (Mus musculus [13]): 100%

SMILES: CCn1c(S)nnc1-c1cccc(Cl)c1
- Ratio TD50/ED50 (Mus musculus [5]): 2.8
- Ratio TD50/ED50 (Mus musculus [6]): 2.9
- Ratio TD50/ED50 (Mus musculus [7]): 3.7
- Ratio TD50/ED50 (Mus musculus [8]): 4.8
- TD50 at 2 h [1]: 887 mg/kg
- TD50 at 1 h [2]: 742 mg/kg
- TD50 at 0.5 h [3]: 753 mg/kg
- TD50 at 0.25 h [4]: 731 mg/kg
- ED50 (Mus musculus [9]): 320 mg/kg
- ED50 (Mus musculus [10]): 252 mg/kg
- ED50 (Mus musculus [11]): 204 mg/kg
- ED50 (Mus musculus [12]): 153 mg/kg
- Activity (Mus musculus [13]): 100%
